Data taken from ChEMBL document CHEMBL4825671, “Design, synthesis and biological evaluation of novel FXIa inhibitors with 2-phenyl-1H-imidazole-5-carboxamide moiety as P1 fragment” (Eur J Med Chem, 2021).
One block for each molecule: values may come before it.

Experiments:
Coagulation factor XI [1] = target: T1, Coagulation factor XI (Homo sapiens, UniProt P03951); test: Binding affinity to coagulation factor 11a (unknown origin) assessed as inhibition constant using (p-Glu-Pro-Arg-pNa,HCl) as substrate preincubated for 5 mins followed by substrate addition and measured after 10 mins
T1 sequence (P03951 19-387 limits assumed): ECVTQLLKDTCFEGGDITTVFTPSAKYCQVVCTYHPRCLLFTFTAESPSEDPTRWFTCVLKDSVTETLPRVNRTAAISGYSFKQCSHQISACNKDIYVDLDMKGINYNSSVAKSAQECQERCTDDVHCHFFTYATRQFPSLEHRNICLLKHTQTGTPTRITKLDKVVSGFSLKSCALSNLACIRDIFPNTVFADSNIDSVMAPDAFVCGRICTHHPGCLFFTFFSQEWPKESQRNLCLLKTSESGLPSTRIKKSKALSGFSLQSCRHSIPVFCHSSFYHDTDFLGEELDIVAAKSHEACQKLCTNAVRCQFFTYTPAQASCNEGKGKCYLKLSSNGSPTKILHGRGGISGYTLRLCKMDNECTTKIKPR
T1 sequence (P03951 388-625 limits assumed): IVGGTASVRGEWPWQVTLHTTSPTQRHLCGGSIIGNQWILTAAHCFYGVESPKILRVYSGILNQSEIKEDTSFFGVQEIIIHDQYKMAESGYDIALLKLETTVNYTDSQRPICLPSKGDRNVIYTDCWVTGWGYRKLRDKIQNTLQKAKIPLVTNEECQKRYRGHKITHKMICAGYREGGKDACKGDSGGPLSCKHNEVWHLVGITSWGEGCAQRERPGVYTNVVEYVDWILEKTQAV

Coagulation factor XI [2] = target: T1, Coagulation factor XI; test: Inhibition of coagulation factor 11a (unknown origin) at 100 uM using (p-Glu-Pro-Arg-pNa,HCl) as substrate preincubated for 5 mins followed by substrate addition and measured after 10 mins relative to control; details: time 15.0 min
Oryctolagus cuniculus [3] = test: Antithrombotic activity in New Zealand White rabbit model of AV-shunt induced thrombosis assessed as reduction in thrombosis weight by measuring inhibition of thrombosis formation at 0.5 mg/kg, administered as iv bolus dose and subsequently followed by 0.8 mg/kg/hr as iv infusion relative to control; format: functional
Summary of the method: (§1)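 Male New Zealand White rabbits under urethane anesthesia (1.25 g/kg). A control-period AV shunt gave the baseline thrombus wet weight, found by subtraction. The compound in saline vehicle was then given as an IV bolus followed by continuous IV infusion via the jugular vein. A new AV shunt ran for 40 min. Result is % inhibition of thrombus formation, treatment versus control period. Three rabbits per group.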

Homo sapiens [4] = species on record: Homo sapiens; test: Competitive inhibition of coagulation factor 11a (unknown origin) assessed as Km at 0.01 uM using varying levels (p-Glu-Pro-Arg-pNa,HCl) as substrate by Lineweaver-Burk plot analysis
Summary of the method: (§2)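 Same FXIa assay (37 °C, 5 min preincubation, 405 nm read), run at four substrate levels with final concentrations of 42.5, 85, 170 and 340. Km and Vmax were taken from a Lineweaver-Burk plot using the Michaelis-Menten relationship.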

Coagulation factor VII = target: T2, Coagulation factor VII (Homo sapiens, UniProt P08709); test: Binding affinity to coagulation factor 7a (unknown origin) assessed as inhibition constant using CH3SO2-D-CHA-But-Arg-pNA,ACOH as substrate preincubated for 10 mins followed by substrate addition and further incubated for 10 mins
T2 sequence (P08709 whole entry): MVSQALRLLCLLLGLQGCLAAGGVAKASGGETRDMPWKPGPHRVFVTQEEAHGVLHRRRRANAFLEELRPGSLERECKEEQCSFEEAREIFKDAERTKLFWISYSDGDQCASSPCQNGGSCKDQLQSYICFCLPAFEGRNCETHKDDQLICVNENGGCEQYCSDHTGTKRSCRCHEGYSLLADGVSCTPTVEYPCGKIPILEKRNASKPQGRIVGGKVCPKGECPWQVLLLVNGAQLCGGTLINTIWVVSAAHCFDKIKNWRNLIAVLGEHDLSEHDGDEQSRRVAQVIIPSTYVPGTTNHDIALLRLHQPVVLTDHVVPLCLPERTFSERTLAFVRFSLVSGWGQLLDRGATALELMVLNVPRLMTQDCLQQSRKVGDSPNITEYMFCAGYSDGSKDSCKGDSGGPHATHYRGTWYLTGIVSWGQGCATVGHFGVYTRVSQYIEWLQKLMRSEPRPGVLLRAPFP
Summary of the method: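 FVIIa was preincubated with compound or blank buffer at 37 °C for 10 min. Chromogenic substrate was added and absorbance read at 405 nm. Compounds came from DMSO stocks (10 mM) diluted in assay buffer. IC50 was derived from a concentration range.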

Homo sapiens [5] = species on record: Homo sapiens; test: Competitive inhibition of coagulation factor 11a (unknown origin) using varying levels (p-Glu-Pro-Arg-pNa,HCl) as substrate by Lineweaver-Burk plot analysis; details: dose 0.005-0.04 µM; summary of the method: as §2
Coagulation factor X = Coagulation factor X (Homo sapiens, UniProt P00742); test: Binding affinity to coagulation factor 10a (unknown origin) assessed as inhibition constant using CH3OCO-D-CHA-Gly-Arg-pNA,ACOH as substrate preincubated for 10 mins followed by substrate addition
Chain of Coagulation factor X (P00742 41-179 limits assumed): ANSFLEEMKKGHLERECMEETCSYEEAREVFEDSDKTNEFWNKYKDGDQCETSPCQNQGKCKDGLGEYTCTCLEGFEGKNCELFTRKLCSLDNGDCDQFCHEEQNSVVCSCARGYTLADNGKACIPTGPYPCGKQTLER
Chain of Coagulation factor X (P00742 235-488 limits assumed): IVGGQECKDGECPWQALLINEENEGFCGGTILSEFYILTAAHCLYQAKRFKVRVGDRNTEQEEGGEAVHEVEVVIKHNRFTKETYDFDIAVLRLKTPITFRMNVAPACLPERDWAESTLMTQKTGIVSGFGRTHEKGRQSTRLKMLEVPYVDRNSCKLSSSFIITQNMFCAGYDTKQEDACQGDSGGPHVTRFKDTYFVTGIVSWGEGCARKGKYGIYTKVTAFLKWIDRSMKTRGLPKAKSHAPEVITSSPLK
Summary of the method: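 FXa was preincubated with compound or blank buffer at 25 °C for 10 min. Chromogenic substrate was added and absorbance read at 405 nm. Compounds came from DMSO stocks (10 mM) diluted in assay buffer. IC50 was derived from a concentration range.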

Homo sapiens [6] = species on record: Homo sapiens; test: Competitive inhibition of coagulation factor 11a (unknown origin) assessed as Km at 0.02 uM using varying levels (p-Glu-Pro-Arg-pNa,HCl) as substrate by Lineweaver-Burk plot analysis; summary of the method: as §2
[7] = Binding affinity to thrombin (unknown origin) assessed as inhibition constant using H-D-Phe-Pip-Arg-pNA,2HCl as substrate preincubated for 10 mins followed by substrate addition; parameters: species or system Homo sapiens
Summary of the method: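 Thrombin was preincubated with compound or blank buffer at 25 °C for 10 min. Chromogenic substrate was added and absorbance read at 405 nm. Compounds came from DMSO stocks (10 mM) diluted in assay buffer. IC50 was derived from a concentration range.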

Homo sapiens [8] = species on record: Homo sapiens; test: Selectivity ratio of Ki for coagulation factor 10a (unknown origin) to Ki for coagulation factor 11a (unknown origin)
Plasma kallikrein = Plasma kallikrein (Homo sapiens, UniProt P03952); test: Binding affinity to plasma kallikrein (unknown origin) assessed as inhibition constant using D-Pro-Phe,Arg,pNa,2HCl as substrate preincubated for 15 mins followed by substrate addition
Chain of Plasma kallikrein (P03952 20-390 limits assumed): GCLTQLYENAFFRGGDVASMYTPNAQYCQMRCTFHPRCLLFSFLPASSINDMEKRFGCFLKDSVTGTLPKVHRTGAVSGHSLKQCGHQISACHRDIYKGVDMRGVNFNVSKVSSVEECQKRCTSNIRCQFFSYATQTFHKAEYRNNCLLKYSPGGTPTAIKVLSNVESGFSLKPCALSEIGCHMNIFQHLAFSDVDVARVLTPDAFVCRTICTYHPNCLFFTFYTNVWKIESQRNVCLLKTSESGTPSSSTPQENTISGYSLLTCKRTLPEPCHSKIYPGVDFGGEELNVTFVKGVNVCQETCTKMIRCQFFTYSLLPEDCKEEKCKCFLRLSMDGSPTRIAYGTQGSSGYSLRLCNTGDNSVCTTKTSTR
Chain of Plasma kallikrein (P03952 391-638 limits assumed): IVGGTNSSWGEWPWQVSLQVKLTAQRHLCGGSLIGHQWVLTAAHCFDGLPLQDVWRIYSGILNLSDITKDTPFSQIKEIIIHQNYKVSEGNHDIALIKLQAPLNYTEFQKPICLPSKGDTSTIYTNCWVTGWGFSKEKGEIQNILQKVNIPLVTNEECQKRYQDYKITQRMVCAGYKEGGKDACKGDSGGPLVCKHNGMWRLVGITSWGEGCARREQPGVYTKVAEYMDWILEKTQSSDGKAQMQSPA

Homo sapiens [9] = species on record: Homo sapiens; test: Selectivity ratio of Ki for plasma kallikrein (unknown origin) to Ki for coagulation factor 11a (unknown origin)
Homo sapiens [10] = species on record: Homo sapiens; test: Selectivity ratio of Ki for coagulation factor 7a (unknown origin) to Ki for coagulation factor 11a (unknown origin)
Homo sapiens [11] = species on record: Homo sapiens; test: Competitive inhibition of coagulation factor 11a (unknown origin) assessed as Km at 0.005 uM using varying levels (p-Glu-Pro-Arg-pNa,HCl) as substrate by Lineweaver-Burk plot analysis; summary of the method: as §2
Homo sapiens [12] = species on record: Homo sapiens; test: Competitive inhibition of coagulation factor 11a (unknown origin) assessed as Vmax at 0.005 to 0.04 uM using varying levels (p-Glu-Pro-Arg-pNa,HCl) as substrate by Lineweaver-Burk plot analysis; details: dose 0.005-0.04 µM; summary of the method: as §2
Oryctolagus cuniculus [13] = test: Antithrombotic activity in New Zealand White rabbit model of AV-shunt induced thrombosis assessed as reduction in thrombosis weight by measuring inhibition of thrombosis formation at 5 mg/kg, administered as iv bolus dose and subsequently followed by 8 mg/kg/hr as iv infusion relative to control; format: functional; summary of the method: as §1
Homo sapiens [14] = species on record: Homo sapiens; test: Competitive inhibition of coagulation factor 11a (unknown origin) assessed as Km at 0.04 uM using varying levels (p-Glu-Pro-Arg-pNa,HCl) as substrate by Lineweaver-Burk plot analysis; summary of the method: as §2
Oryctolagus cuniculus [15] = test: Antithrombotic activity in New Zealand White rabbit model of AV-shunt induced thrombosis assessed as reduction in thrombosis weight by measuring inhibition of thrombosis formation at 2.5 mg/kg, administered as iv bolus dose and subsequently followed by 4 mg/kg/hr as iv infusion relative to control; format: functional; summary of the method: as §1
Homo sapiens [16] = species on record: Homo sapiens; test: Selectivity ratio of Ki for thrombin (unknown origin) to Ki for coagulation factor 11a (unknown origin)

SMILES: Cc1nc(-c2cccc(Cl)c2F)n(O)c1C(=O)N[C@@H](Cc1ccccc1)C(=O)Nc1ccc(C(=O)O)cc1
- Ki (Coagulation factor XI [1]): 11.8 µM

SMILES: COc1ccc(-c2nc(C)c(C(=O)O)n2O)cc1C#N
- Ki (Coagulation factor XI [1]): 243 µM

SMILES: Cc1nc(-c2cccc(Cl)c2F)n(O)c1C(=O)N[C@@H](Cc1ccccc1)C(=O)Nc1ccc2[nH]c(C(=O)O)cc2c1
- Ki (Coagulation factor XI [1]): 2.82 µM

SMILES: Cc1nc(-c2ccccc2C#N)n(O)c1C(=O)N[C@@H](Cc1ccccc1)C(=O)Nc1ccc(C(=O)O)cc1
- Ki (Coagulation factor XI [1]): 18.9 µM
- inhibition (Coagulation factor XI [2]): 16.4%

SMILES: Cc1nc(-c2cccc(Cl)c2F)n(O)c1C(=O)N[C@@H](Cc1ccccc1)C(=O)Nc1ccc(CC(=O)O)cc1
- Ki (Coagulation factor XI [1]): 6.86 µM

SMILES: NC[C@H]1CC[C@H](C(=O)N[C@@H](Cc2ccccc2)c2nc(-c3ccc4c(N)n[nH]c4c3)c(Cl)[nH]2)CC1
- Ki (Coagulation factor XI [1]): 0.0015 µM
- inhibition (INH) (Oryctolagus cuniculus [3]): 59.26%

SMILES: Cc1nc(-c2ccc(O)c(C#N)c2)n(O)c1C(=O)O
- Ki (Coagulation factor XI [1]): 228 µM

SMILES: Cc1nc(-c2cccc(C#N)c2)n(O)c1C(=O)O
- Ki (Coagulation factor XI [1]): 120 µM

SMILES: Cc1nc(-c2ccccc2Cl)n(O)c1C(=O)N[C@@H](Cc1ccccc1)C(=O)Nc1ccc(C(=O)O)cc1
- Ki (Coagulation factor XI [1]): > 100 µM
- inhibition (Coagulation factor XI [2]): 34.1%

SMILES: Cc1nc(-c2cccc(Cl)c2F)n(O)c1C(=O)N[C@@H](Cc1ccc(N)cc1)C(=O)Nc1ccc2[nH]c(C(=O)O)cc2c1
- Ki (Coagulation factor XI [1]): 3.08 µM

SMILES: Cc1nc(-c2cccc(Cl)c2F)n(O)c1C(=O)N[C@@H](Cc1ccc([N+](=O)[O-])cc1)C(=O)Nc1ccc2[nH]c(C(=O)O)cc2c1
- Ki (Coagulation factor XI [1]): 7.32 µM

SMILES: Cc1nc(-c2cccc(Cl)c2)n(O)c1C(=O)N[C@@H](Cc1ccccc1)C(=O)Nc1ccc(C(=O)O)cc1
- Ki (Coagulation factor XI [1]): 14.5 µM

Further lines, with some results ahead:

- Ki (Coagulation factor XI [1]): 0.0813 µM
SMILES: Cc1nc(-c2cccc(Cl)c2F)n(O)c1C(=O)N[C@@H](Cc1ccc(NC(=O)c2ncccn2)cc1)C(=O)Nc1ccc2[nH]c(C(=O)O)cc2c1

- Ki (Coagulation factor XI [1]): 0.031 µM
SMILES: CC#CC(=O)Nc1ccc(C[C@H](NC(=O)c2c(C)nc(-c3cccc(Cl)c3F)n2O)C(=O)Nc2ccc3[nH]c(C(=O)O)cc3c2)cc1

- Ki (Coagulation factor XI [1]): 0.155 µM
SMILES: Cc1nc(-c2cccc(Cl)c2F)n(O)c1C(=O)N[C@@H](Cc1ccc(NC(=O)c2ccccn2)cc1)C(=O)Nc1ccc2[nH]c(C(=O)O)cc2c1

- Km (Homo sapiens [4]): 60.3 µM
- Ki (Coagulation factor VII): 4.19 µM
- inhibition (Homo sapiens [5]): Dose-Dependent Effect
- Ki (Coagulation factor X): > 8 µM
- Ki (Coagulation factor XI [1]): 0.009 µM
- Km (Homo sapiens [6]): 89.9 µM
- Ki [7]: > 12.5 µM
- Ratio Ki (Homo sapiens [8]): > 400
- Ki (Plasma kallikrein): 0.192 µM
- Ratio Ki (Homo sapiens [9]): 21.3
- Ratio Ki (Homo sapiens [10]): > 400
- Km (Homo sapiens [11]): 45.5 µM
- Vmax (Homo sapiens [12]): 0.17 µM/min
- Km (Homo sapiens [14]): 128 µM
- Ratio Ki (Homo sapiens [16]): > 400
SMILES: Cc1nc(-c2cccc(Cl)c2F)n(O)c1C(=O)N[C@@H](Cc1ccc(NC(=O)C2CC2C)cc1)C(=O)Nc1ccc2[nH]c(C(=O)O)cc2c1 (stereo partly drawn)
- inhibition (INH) (Oryctolagus cuniculus [3]): 26.8%
- inhibition (INH) (Oryctolagus cuniculus [13]): 51.04%
- inhibition (INH) (Oryctolagus cuniculus [15]): 42.67%

- Ki (Coagulation factor XI [1]): 0.486 µM
SMILES: Cc1nc(-c2cccc(Cl)c2F)n(O)c1C(=O)N[C@@H](Cc1ccc(F)cc1)C(=O)Nc1ccc2[nH]c(C(=O)O)cc2c1

- Ki (Coagulation factor XI [1]): 0.962 µM
SMILES: Cc1nc(-c2cccc(Cl)c2F)n(O)c1C(=O)N[C@@H](Cc1ccc(Br)cc1)C(=O)Nc1ccc2[nH]c(C(=O)O)cc2c1
